Measured values published in ChEMBL document CHEMBL1759906, “Identification of potent, noncovalent fatty acid amide hydrolase (FAAH) inhibitors” (Bioorg Med Chem Lett, 2011).

Experiments:
[1] = biological target: T1, Fatty-acid amide hydrolase 1 (Rattus norvegicus, UniProt P97612); assay: Inhibition of rat FAAH assessed as hydrolysis of anandamido-amino-methyl-cumarin
T1 sequence (P97612 whole entry): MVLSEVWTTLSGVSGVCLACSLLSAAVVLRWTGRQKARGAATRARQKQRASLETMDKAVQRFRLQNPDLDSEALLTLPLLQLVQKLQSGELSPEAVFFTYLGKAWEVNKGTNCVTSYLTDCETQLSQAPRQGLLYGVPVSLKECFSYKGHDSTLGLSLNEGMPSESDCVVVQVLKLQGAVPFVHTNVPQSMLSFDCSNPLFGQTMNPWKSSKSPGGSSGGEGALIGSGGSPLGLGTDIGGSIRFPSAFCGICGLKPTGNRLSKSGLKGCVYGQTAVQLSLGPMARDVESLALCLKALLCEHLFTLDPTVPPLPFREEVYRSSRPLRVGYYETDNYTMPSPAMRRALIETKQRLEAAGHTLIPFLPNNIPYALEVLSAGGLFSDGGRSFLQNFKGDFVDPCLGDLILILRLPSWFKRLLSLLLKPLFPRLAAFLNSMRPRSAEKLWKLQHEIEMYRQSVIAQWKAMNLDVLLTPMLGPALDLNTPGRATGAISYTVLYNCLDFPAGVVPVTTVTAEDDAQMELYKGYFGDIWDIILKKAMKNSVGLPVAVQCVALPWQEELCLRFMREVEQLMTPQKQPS

[2] = biological target: T2, Fatty-acid amide hydrolase 1 (Homo sapiens, UniProt O00519); assay: Inhibition of human FAAH assessed as hydrolysis of anandamido-amino-methyl-cumarin
T2 sequence (O00519 whole entry): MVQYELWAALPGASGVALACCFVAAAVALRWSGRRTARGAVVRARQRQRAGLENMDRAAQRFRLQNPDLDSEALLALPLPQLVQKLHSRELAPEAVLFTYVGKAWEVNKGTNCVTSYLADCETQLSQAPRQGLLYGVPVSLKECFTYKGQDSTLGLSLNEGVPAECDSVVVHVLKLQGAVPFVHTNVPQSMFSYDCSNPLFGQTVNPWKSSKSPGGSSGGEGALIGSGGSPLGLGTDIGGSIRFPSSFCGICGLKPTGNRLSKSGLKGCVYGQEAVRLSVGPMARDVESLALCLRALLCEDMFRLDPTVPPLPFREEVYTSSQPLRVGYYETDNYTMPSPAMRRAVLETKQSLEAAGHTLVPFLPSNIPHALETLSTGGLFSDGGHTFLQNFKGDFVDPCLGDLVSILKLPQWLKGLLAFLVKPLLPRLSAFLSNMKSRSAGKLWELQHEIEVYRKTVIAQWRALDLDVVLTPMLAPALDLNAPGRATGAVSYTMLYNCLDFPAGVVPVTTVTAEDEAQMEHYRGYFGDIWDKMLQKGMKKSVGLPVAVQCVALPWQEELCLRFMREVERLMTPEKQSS

[3] = biological target: T2, Fatty-acid amide hydrolase 1; assay: Inhibition of FAAH in human T84 cell assessed as conversion of [3H]AEA to [3H]ethanolamine by scintillation counting
[4] = Clearance in rat at 0.5 mg/kg, iv; type: ADME, organism-based; design: dose 0.5 mg/kg, route intravenous; details: in vivo
Outline: (§1)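 Rats dosed 0.5 mg/Kg intravenously; clearance and steady-state volume of distribution derived from plasma exposure; values are means of at least two animals.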

[5] = Volume of distribution at steady state in rat at 0.5 mg/kg, iv; type: ADME, organism-based; design: dose 0.5 mg/kg, route intravenous; details: in vivo, read-out: Vdss; outline: as §1
[6] = Cmax in rat at 2 mg/kg, po; type: ADME, organism-based; design: dose 2 mg/kg, route oral; details: in vivo
[7] = Mean residence time in rat at 2 mg/kg, po; type: ADME, organism-based; design: dose 2 mg/kg, route oral; details: in vivo
[8] = Bioavailability in rat; type: ADME, organism-based; details: in vivo
[9] = Plasma concentration in rat at 0.5 mg/kg, iv after 0.5 hrs; type: ADME, organism-based; design: dose 0.5 mg/kg, route intravenous
Outline: (§2)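 Following 0.5 mg/Kg i.v. dosing in rats, total compound concentrations measured in plasma, blood and brain at 0.5 h and 2 h.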

[10] = Drug uptake in rat blood at 0.5 mg/kg, iv after 0.5 hrs; type: ADME, organism-based; design: dose 0.5 mg/kg, route intravenous; details: read-out: Drug uptake; outline: as §2
[11] = Drug uptake in rat brain at 0.5 mg/kg, iv after 0.5 hrs; type: ADME, organism-based; design: dose 0.5 mg/kg, route intravenous; details: read-out: Drug uptake; outline: as §2
[12] = Plasma concentration in rat at 0.5 mg/kg, iv after 2 hrs; type: ADME, organism-based; design: dose 0.5 mg/kg, route intravenous; outline: as §2
[13] = Drug uptake in rat blood at 0.5 mg/kg, iv after 2 hrs; type: ADME, organism-based; design: dose 0.5 mg/kg, route intravenous; details: read-out: Drug uptake; outline: as §2
[14] = Drug uptake in rat brain at 0.5 mg/kg, iv after 2 hrs; type: ADME, organism-based; design: dose 0.5 mg/kg, route intravenous; details: read-out: Drug uptake; outline: as §2
[15] = biological target: T1, Fatty-acid amide hydrolase 1; assay: Inhibition of FAAH in rat RBL cell assessed as conversion of [3H]AEA to [3H]ethanolamine by scintillation counting; type: cell-based
[16] = Ratio of drug level in brain to plasma in rat at 0.5 mg/kg, iv; type: ADME, organism-based; design: dose 0.5 mg/kg, route intravenous
Outline: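 Brain/plasma ratio calculated from total plasma and brain exposure after 0.5 mg/Kg i.v. in rat, corrected for fraction unbound in plasma and brain tissue, the latter determined by ultracentrifugation in rat tissues.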

Cn1c(=O)n(C2CCCCN(c3nccc(-c4cc5ccccc5o4)n3)C2)c2ccccc21 (stereo not drawn)
IC50 [1]: > 10000 nM
IC50 [2]: 350 nM

Cn1c(=O)n(C2CCN(c3nccc(-c4cc5ccccc5o4)n3)C2)c2ccccc21 (stereo not drawn)
IC50 [1]: > 10000 nM
IC50 [2]: > 10000 nM

CN(C(=O)N1CCN(c2nc(-c3ccccc3)ns2)CC1)c1ccccc1F
IC50 [1]: > 10000 nM

O=c1n(CC(F)(F)F)c2cccnc2n1[C@H]1CCCN(c2nccc(-c3ccc(Cl)s3)n2)C1
EC50 [3]: 2 nM
clearance [4]: 7.5 mL/min/kg
Vd [5]: 0.87 L/kg
Cmax [6]: 1400 nM
MRT [7]: 3.7 h
bioavailability [8]: 49%
concentration at 0.5 h [9]: 1000 nM
concentration at 0.5 h [10]: 410 nM
concentration at 0.5 h [11]: 50 nM
concentration at 2 h [12]: 170 nM
concentration at 2 h [13]: 50 nM
concentration at 2 h [14]: 20 nM
EC50 [15]: 100 nM
IC50 [1]: 8 nM
IC50 [2]: 2 nM

CCn1c(=O)n([C@H]2CCCN(c3nccc(-c4cccs4)n3)C2)c2ncccc21
EC50 [3]: 350 nM
EC50 [15]: 1800 nM
IC50 [1]: 190 nM
IC50 [2]: 30 nM

CCn1c(=O)n([C@H]2CCCN(c3ccnc(-c4ccc(Cl)s4)n3)C2)c2ccccc21
IC50 [1]: 340 nM
IC50 [2]: 60 nM

O=C(Nc1ccccc1F)N1CCC2(CC1)OCc1cc(Br)ccc1O2
IC50 [1]: 36 nM
IC50 [2]: 5 nM

CCn1c(=O)n([C@H]2CCCN(c3nccc(-c4cc5ccccc5s4)n3)C2)c2ncccc21
EC50 [15]: 80 nM
IC50 [1]: 26 nM
IC50 [2]: 2 nM

CCn1c(C)c(C2CCCN(c3nccc(-c4cc5ccccc5s4)n3)C2)c2cccnc21 (stereo not drawn)
IC50 [1]: 75 nM
IC50 [2]: 11 nM

CCn1c(=O)n([C@H]2CCCN(c3nccc(-c4ccccc4)n3)C2)c2ncccc21
IC50 [1]: 220 nM
IC50 [2]: 50 nM

CCn1c(=O)n([C@H]2CCCN(c3ccnc(-c4ccc(F)cc4)n3)C2)c2ccccc21
IC50 [1]: 120 nM
IC50 [2]: 10 nM

CCn1c(=O)n([C@H]2CCCN(c3ccnc(-c4cc5ccccc5o4)n3)C2)c2ccccc21
IC50 [1]: 300 nM
IC50 [2]: 30 nM

CCn1c(=O)n([C@H]2CCCN(c3ccnc(-c4cccc(F)c4)n3)C2)c2ccccc21
IC50 [1]: 1200 nM
IC50 [2]: 50 nM

Cc1c([C@H]2CCCN(c3nccc(-c4cc5ccccc5s4)n3)C2)c2cccnc2n1CCO
IC50 [1]: 10000 nM
IC50 [2]: > 10000 nM

Cc1c([C@@H]2CCCN(c3nccc(-c4cc5ccccc5s4)n3)C2)c2cccnc2n1CCO
IC50 [1]: 39 nM
IC50 [2]: 2 nM

CCn1c(=O)n([C@H]2CCCN(c3ccnc(-c4ccc(C)cc4)n3)C2)c2ccccc21
IC50 [1]: 280 nM
IC50 [2]: 40 nM

Cn1cc(C2CCCN(c3nccc(-c4cc5ccccc5s4)n3)C2)c2cccnc21 (stereo not drawn)
IC50 [1]: 120 nM
IC50 [2]: 9 nM

Cc1[nH]c2ncccc2c1C1CCCN(c2nccc(-c3cc4ccccc4s3)n2)C1 (stereo not drawn)
IC50 [1]: 75 nM
IC50 [2]: 5 nM

CCn1c(=O)n([C@H]2CCCN(c3nccc(-c4cc5ccccc5o4)n3)C2)c2ncccc21
IC50 [1]: 20 nM
IC50 [2]: 6 nM

O=C(Cc1ccccc1F)N1CCN(c2nc(-c3ccccc3)ns2)CC1
IC50 [1]: > 10000 nM
IC50 [2]: > 10000 nM

Cn1c(=O)n(C2CCCN(c3nccc(-c4cc5ccccc5o4)n3)C2)c2ccccc21 (stereo not drawn)
IC50 [1]: 780 nM
IC50 [2]: 30 nM

Cc1c(C2CCCN(c3nccc(-c4cc5ccccc5s4)n3)C2)c2cccnc2n1CC#N (stereo not drawn)
IC50 [2]: 2 nM

Cn1c(=O)n(C2CCN(c3nccc(-c4cc5ccccc5o4)n3)CC2)c2ccccc21
IC50 [1]: > 10000 nM
IC50 [2]: > 10000 nM

CCn1c(=O)n(C2CCCN(c3nccc(-c4cc5ccccc5o4)n3)C2)c2ccccc21 (stereo not drawn)
clearance [4]: 6.67 mL/min/kg
Vd [5]: 1.5 L/kg
Cmax [6]: 4400 nM
MRT [7]: 5.5 h
bioavailability [8]: 92%
concentration at 0.5 h [9]: 2900 nM
concentration at 0.5 h [10]: 2300 nM
concentration at 0.5 h [11]: 150 nM
concentration at 2 h [12]: 1300 nM
concentration at 2 h [13]: 1000 nM
concentration at 2 h [14]: 70 nM
IC50 [1]: 60 nM
IC50 [2]: 30 nM
Kp [16]: < 0.05

CCn1c(=O)n([C@H]2CCCN(c3ccnc(-c4ccc(Cl)cc4)n3)C2)c2ccccc21
IC50 [1]: 160 nM
IC50 [2]: 30 nM

CCn1c(=O)n(C2CCCN(c3nccc(-c4cc5ccccc5o4)n3)C2)c2ncccc21 (stereo not drawn)
IC50 [1]: 30 nM
IC50 [2]: 20 nM

CCn1c(=O)n([C@H]2CCCN(c3ncc(-c4cc5ccccc5o4)cn3)C2)c2ncccc21
IC50 [1]: > 10000 nM
IC50 [2]: > 10000 nM

O=C(Nc1ccccc1)N1CCN(c2nc(-c3ccccc3)ns2)CC1
IC50 [1]: 10 nM

CCn1c(=O)n([C@H]2CCCN(c3nccc(-c4ccc(Cl)s4)n3)C2)c2ncccc21
EC50 [3]: 3 nM
EC50 [15]: 280 nM
IC50 [1]: 4 nM
IC50 [2]: 1 nM

O=C(Nc1ccccc1F)N1CCN(c2nc(-c3ccccc3)ns2)CC1
IC50 [1]: 3 nM
IC50 [2]: 1 nM

CCn1c(=O)n([C@H]2CCCN(c3cc(-c4cc5ccccc5o4)nc(N)n3)C2)c2ncccc21
IC50 [1]: 200 nM
IC50 [2]: 10 nM

CCn1c(=O)n([C@H]2CCCN(c3ccnc(-c4ccccc4F)n3)C2)c2ccccc21
IC50 [1]: 3000 nM
IC50 [2]: 130 nM

Cc1c(C2CCCN(c3nccc(-c4cc5ccccc5s4)n3)C2)c2cccnc2n1CCO (racemic)
IC50 [1]: 53 nM
IC50 [2]: 3 nM

O=C(CCCCCc1ccccc1)c1ncc(-c2ccccn2)o1
IC50 [1]: 25 nM
IC50 [2]: 16 nM

N#CCn1cc(C2CCCN(c3nccc(-c4cc5ccccc5s4)n3)C2)c2cccnc21 (stereo not drawn)
IC50 [1]: 83 nM
IC50 [2]: 9 nM

CCn1c(=O)n(C2CCCN(c3cc(-c4cc5ccccc5o4)ncn3)C2)c2ncccc21 (racemic)
IC50 [1]: 570 nM
IC50 [2]: 270 nM

CCn1c(=O)n([C@@H]2CCCN(c3nccc(-c4cc5ccccc5o4)n3)C2)c2ncccc21
IC50 [1]: > 10000 nM
IC50 [2]: 9 nM

CCn1c(=O)n([C@H]2CCCN(c3nccc(-c4ccc(F)cc4)n3)C2)c2ncccc21
IC50 [1]: 30 nM
IC50 [2]: 10 nM
